Measured values as given in ChEMBL document CHEMBL4219116, “Adenosine analogs bearing phosphate isosteres as human MDO1 ligands” (Bioorg Med Chem, 2018).
The source made the active and inactive calls. The rule behind the calls is not given here.

Legend:
[1] = molecular target: T1, ADP-ribose glycohydrolase MACROD1 (Homo sapiens) (UniProt Q9BQ69); experiment: Inhibition of recombinant human N-terminal His6-tagged MDO1 (58 to 325 residues) expressed in Escherichia coli Rosetta2 (DE3) at 1 mM using mono-biotin-ADP-ribosylated SRPK2 as substrate after 16 hrs by Western blot analysis
T1 sequence (whole entry): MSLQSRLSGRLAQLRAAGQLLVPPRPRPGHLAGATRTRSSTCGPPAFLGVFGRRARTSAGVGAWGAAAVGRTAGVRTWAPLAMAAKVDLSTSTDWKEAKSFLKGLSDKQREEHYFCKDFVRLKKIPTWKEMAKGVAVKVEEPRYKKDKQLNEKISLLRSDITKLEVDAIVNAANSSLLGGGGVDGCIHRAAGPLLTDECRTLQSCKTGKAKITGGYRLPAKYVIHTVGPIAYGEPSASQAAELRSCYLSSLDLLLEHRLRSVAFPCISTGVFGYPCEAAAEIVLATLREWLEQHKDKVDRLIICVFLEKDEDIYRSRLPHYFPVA
Summary of the method: (§1)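 Substrate was SRPK2 mono-biotin-ADP-ribosylated by ARTD10. 2 μM substrate, 2 μM MDO1 and 0.8–1 mM compound were incubated 16 h in 25 mM HEPES pH 7.5, 100 mM NaCl. The reaction was stopped with Laemmli buffer at 95 °C for 5 min, then run on SDS-PAGE and blotted. Detection used streptavidin-HRP with chemiluminescence. Readout was qualitative, against SRPK2-alone and no-inhibitor controls.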

[2] = molecular target: T1, ADP-ribose glycohydrolase MACROD1 (Homo sapiens); experiment: Inhibition of recombinant human N-terminal His6-tagged MDO1 (58 to 325 residues) expressed in Escherichia coli Rosetta2 (DE3) at 6.6 mM using mono-ADP-ribosylated SRPK2 as substrate after 1 hr 20 mins by Alphascreen assay
Summary of the method: (§2)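 AlphaScreen hydrolysis assay run in quadruplicate, with compound from 6.6 mM to 0.66 μM in half-log dilutions. MDO1 or MDO2 (800 nM final) was added, then mono-ADP-ribosylated SRPK2 (50 nM final), and incubated 1 h 20 min at room temperature. Acceptor/donor beads (5 μg/ml final) were added for 3 h in the dark before reading luminescence.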

[3] = molecular target: T2, ADP-ribose glycohydrolase MACROD2 (Homo sapiens) (UniProt A1Z1Q3); experiment: Inhibition of recombinant MDO2 (7 to 243 residues) (unknown origin) expressed in Escherichia coli Rosetta2 (DE3) at 6.6 mM using mono-ADP-ribosylated SRPK2 as substrate after 1 hr 20 mins by Alphascreen assay; summary of the method: as §2
T2 sequence (whole entry): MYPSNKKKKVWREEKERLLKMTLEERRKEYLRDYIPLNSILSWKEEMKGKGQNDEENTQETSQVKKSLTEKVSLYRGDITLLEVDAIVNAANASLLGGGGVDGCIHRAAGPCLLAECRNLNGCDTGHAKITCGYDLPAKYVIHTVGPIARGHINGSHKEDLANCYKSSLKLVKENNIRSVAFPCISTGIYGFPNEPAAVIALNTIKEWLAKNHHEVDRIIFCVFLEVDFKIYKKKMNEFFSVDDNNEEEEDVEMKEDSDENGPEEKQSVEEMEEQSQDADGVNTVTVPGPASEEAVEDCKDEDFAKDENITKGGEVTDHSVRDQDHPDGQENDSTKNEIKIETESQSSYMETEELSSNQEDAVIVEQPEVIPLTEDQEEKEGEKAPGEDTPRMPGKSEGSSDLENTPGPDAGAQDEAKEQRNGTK

[4] = molecular target: T1, ADP-ribose glycohydrolase MACROD1 (Homo sapiens); experiment: Inhibition of recombinant human N-terminal His6-tagged MDO1 (58 to 325 residues) expressed in Escherichia coli Rosetta2 (DE3) at 0.8 mM using mono-biotin-ADP-ribosylated SRPK2 as substrate after 16 hrs by Western blot analysis; summary of the method: as §1
[5] = molecular target: T3, ADP-ribose glycohydrolase MACROD1 (Homo sapiens, UniProt Q9BQ69); experiment: Binding affinity to human MDO1 by ITC
T3 sequence (Q9BQ69 whole entry): T1 sequence (whole entry)

[6] = molecular target: T1, ADP-ribose glycohydrolase MACROD1 (Homo sapiens); experiment: Binding affinity to human MDO1 assessed as change in melting temperature by DSF method
Summary of the method: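 Thermal shift read-out: a hydrophobic reporter dye binds the exposed protein core as the protein denatures with rising temperature. ΔTm is taken as the stabilization by ligand.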

[7] = molecular target: T1, ADP-ribose glycohydrolase MACROD1 (Homo sapiens); experiment: Inhibition of recombinant human N-terminal His6-tagged MDO1 (58 to 325 residues) expressed in Escherichia coli Rosetta2 (DE3) using mono-biotin-ADP-ribosylated SRPK2 as substrate after 16 hrs by Western blot analysis; summary of the method: as §1

inhibition [1] | inhibition [4] | SMILES | also measured
Active |  | Cc1ccc(CNc2c(NC[C@H]3O[C@@H](n4cnc5c(N)ncnc54)[C@H](O)[C@@H]3O)c(=O)c2=O)cc1 | inhibition [2]: inactive; inhibition [3]: inactive
 | inactive | Nc1ncnc2c1ncn2[C@@H]1O[C@H](CNc2c(NCc3ccc(F)cc3)c(=O)c2=O)[C@@H](O)[C@H]1O | 
inactive |  | Nc1ncnc2c1ncn2[C@@H]1O[C@H](CNc2c(NCc3ccccc3)c(=O)c2=O)[C@@H](O)[C@H]1O | 
 | inactive | Nc1ncnc2c1ncn2[C@@H]1O[C@H](CNc2c(Nc3cccc(O)c3)c(=O)c2=O)[C@@H](O)[C@H]1O | 
 | inactive | CCCCNc1c(NC[C@H]2O[C@@H](n3cnc4c(N)ncnc43)[C@H](O)[C@@H]2O)c(=O)c1=O | 
 | inactive | Nc1ncnc2c1ncn2[C@@H]1O[C@H](CNc2c(Nc3cccc([N+](=O)[O-])c3)c(=O)c2=O)[C@@H](O)[C@H]1O | 
inactive |  | COc1ccc(CNc2c(NC[C@H]3O[C@@H](n4cnc5c(N)ncnc54)[C@H](O)[C@@H]3O)c(=O)c2=O)cc1 | 

Further lines, the molecule ahead of its results:

SMILES | inhibition [1] | inhibition [4] | also measured
Nc1ncnc2c1ncn2C1OC(CNC(=O)CSc2nnnn2-c2ccccc2)[C@@H](O)[C@H]1O (single isomer, unassigned) | inactive |  | 
Nc1ncnc2c1ncn2C1OC(CNC(=O)Cc2nnn[nH]2)[C@@H](O)[C@H]1O (single isomer, unassigned) | inactive |  | 
Nc1ncnc2c1ncn2[C@@H]1O[C@H](COP(=O)(O)OP(=O)(O)OC[C@@H]2O[C@H](O)[C@@H](O)[C@H]2O)[C@@H](O)[C@H]1O |  |  | Kd [5]: 900 nM; ΔTm [6]: 5 °C; inhibition [7]: Active
Nc1ncnc2c1ncn2[C@@H]1O[C@H](COP(=O)(O)O)[C@@H](O)[C@H]1O |  |  | ΔTm [6]: < 1 °C; inhibition [7]: inactive
Nc1ncnc2c1ncn2C1OC(CNC(=O)[C@H](CO)NC(=O)OCC2c3ccccc3-c3ccccc32)[C@@H](O)C1O (single isomer, unassigned) |  | Active | inhibition [2]: inactive; inhibition [3]: inactive
Nc1ncnc2c1ncn2[C@@H]1O[C@H](COP(=O)(O)OP(=O)(O)O)[C@@H](O)[C@H]1O |  |  | ΔTm [6]: < 1 °C; inhibition [7]: inactive
Nc1ncnc2c1ncn2C1OC(CNC(=O)[C@H](CC(=O)O)NC(=O)OCC2c3ccccc3-c3ccccc32)[C@@H](O)C1O (single isomer, unassigned) | inactive |  | 
Nc1ncnc2c1ncn2C1OC(CNC(=O)[C@@H](N)CO)[C@@H](O)C1O (single isomer, unassigned) | inactive |  | 
